Experimental data from ChEMBL document CHEMBL3860034, “Development of Potent and Selective S. aureus Sortase A Inhibitors Based on Peptide Macrocycles” (ACS Med Chem Lett, 2016).
pKi: −log10 of the molar value. *1 amine or outer side, *2 acyl side, *3 side chain or, on linkers, in order; H or OH if unused. Where a SMILES comes first, the peptide text is derived from it. Bridges are numbered along the chain shown (N, C = ends). TBMB = c1c(C[*:1])cc(C[*:3])cc1C[*:2]; mXylylene = c1cc(C[*:1])cc(C[*:2])c1

Molecular target: T1, Sortase A (Staphylococcus aureus, UniProt Q9S446)
T1 sequence (Q9S446 whole entry): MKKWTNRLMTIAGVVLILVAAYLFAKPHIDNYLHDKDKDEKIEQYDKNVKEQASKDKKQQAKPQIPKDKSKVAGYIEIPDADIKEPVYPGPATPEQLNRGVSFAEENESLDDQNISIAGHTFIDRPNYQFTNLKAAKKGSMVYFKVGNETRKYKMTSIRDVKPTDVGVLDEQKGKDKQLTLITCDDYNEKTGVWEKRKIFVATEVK
Assay: Inhibition of Staphylococcus aureus His6-biotinylated SrtA expressed in Escherichia coli XL1-blue using Dabcyl-LPETG-Edans as substrate assessed as residual activity by fluorescence assay
In short: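 (His)6-SrtA26−206 from E. coli XL1-blue, purified by Ni affinity and gel filtration. Enzyme at 2.5 μM incubated with varied peptide concentrations (up to 300 μM). Residual activity measured with 20 μM Dabcyl-LPETG-Edans and 200 μM triglycine in 50 mM Tris-Cl pH 7.4, 150 mM NaCl, 5 mM CaCl2, 0.1% BSA, 37 °C. Fluorescence read at ex 350/em 480 nm. Ki from Supporting Information equations; at least three measurements.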

Compound | pKi
CC[C@H](C)[C@@H]1NC(=O)[C@H](CO)NC(=O)[C@@H](NC(=O)[C@H](C)N)CSCc2cc3cc(c2)CSC[C@H](NC(=O)[C@@H]2CCCN2C(=O)[C@@H]2CCCN2C(=O)[C@H](CC(C)C)NC1=O)C(=O)N[C@H](CC(N)=O)C(=O)N1CCC[C@H]1C(=O)N1CCC[C@H]1C(=O)N[C@@H](CCC(N)=O)C(=O)N[C@H](C(=O)NCC(N)=O)CSC3 | 4.95
CC(C)C[C@@H]1NC(=O)[C@@H]2CCCN2C(=O)[C@@H](NC(=O)[C@H](C)N)CSCc2cc3cc(c2)CSC[C@H](NC(=O)[C@@H]2CCCN2C(=O)[C@@H]2CCCN2C(=O)[C@H](CC(C)C)NC1=O)C(=O)N[C@@H](Cc1cnc[nH]1)C(=O)N[C@@H](CC(C)C)C(=O)N1CCC[C@H]1C(=O)N[C@@H](CCC(N)=O)C(=O)N[C@H](C(=O)NCC(N)=O)CSC3 (H-ACPLLPPCHLPQCG-NH2; linker 2-8-13 via TBMB) | 4.88 to 5.03
CC[C@H](C)[C@@H]1NC(=O)[C@H](CO)NC(=O)[C@H](CO)NC(=O)[C@@H]2CSCc3cc(cc(c3)CSC[C@@H](C(=O)NCC(N)=O)NC(=O)[C@@H]3CCCN3C(=O)[C@@H]3CCCN3C(=O)[C@H](CC(C)C)NC1=O)CSC[C@H](NC(=O)[C@H](C)N)C(=O)N[C@@H](CCSC)C(=O)N[C@@H](Cc1ccc(O)cc1)C(=O)N[C@@H](CCC(N)=O)C(=O)N[C@@H](C)C(=O)N[C@@H](C)C(=O)N[C@@H](CC(C)C)C(=O)N2 (H-ACMYQAALCSSILPPCG-NH2; linker 2-9-16 via TBMB) | 5.03
CC(C)C[C@@H]1NC(=O)[C@@H](NC(=O)[C@H](C)N)CSCc2cc3cc(c2)CSC[C@H](NC(=O)[C@@H]2CCCN2C(=O)[C@@H]2CCCN2C(=O)[C@H](CC(C)C)NC(=O)[C@H](CCC(N)=O)NC1=O)C(=O)N[C@@H](CO)C(=O)N[C@@H](CO)C(=O)N1CCC[C@H]1C(=O)N[C@H](C(=O)NCC(N)=O)CSC3 (H-ACLQLPPCSSPCG-NH2; linker 2-8-12 via TBMB) | 4.94
CC(C)C[C@@H]1NC(=O)[C@H](CCC(N)=O)NC(=O)[C@@H]2CCCN2C(=O)[C@@H](NC(=O)[C@H](C)N)CSCc2cccc(c2)CSC[C@@H](C(=O)NCC(N)=O)NC(=O)[C@@H]2CCCN2C(=O)[C@@H]2CCCN2C1=O (H-ACPQLPPCG-NH2; linker 2-8 via mXylylene) | 5.31
CC[C@H](C)[C@@H]1NC(=O)[C@H](CO)NC(=O)[C@@H](NC(=O)[C@H](C)N)CSCc2cc3cc(c2)CSC[C@H](NC(=O)[C@@H]2CCCN2C(=O)[C@@H]2CCCN2C(=O)[C@H](CC(C)C)NC1=O)C(=O)N[C@@H](CC(N)=O)C(=O)N1CCC[C@H]1C(=O)N1CCC[C@H]1C(=O)N[C@@H](CCC(N)=O)C(=O)N[C@H](C(=O)NCC(N)=O)CSC3 | 4.95
CC(C)C[C@@H]1NC(=O)[C@H](CCC(N)=O)NC(=O)[C@@H]2CCCN2C(=O)[C@@H](NC(=O)[C@H](C)N)CSCc2cc3cc(c2)CSC[C@H](NC(=O)[C@@H]2CCCN2C(=O)[C@@H]2CCCN2C1=O)C(=O)N[C@@H](CCCNC(=N)N)C(=O)N[C@@H](C(C)C)C(=O)N[C@@H](CO)C(=O)N[C@H](C(=O)NCC(N)=O)CSC3 (H-ACPQLPPCRVSCG-NH2; linker 2-8-12 via TBMB) | 5.37
CC(C)C[C@@H]1NC(=O)[C@H](CCC(N)=O)NC(=O)[C@H](CCCNC(=N)N)NC(=O)[C@@H](NC(=O)[C@H](C)N)CSCc2cc3cc(c2)CSC[C@H](NC(=O)[C@@H]2CCCN2C(=O)[C@@H]2CCCN2C1=O)C(=O)N[C@@H](C)C(=O)N[C@@H](CCC(=O)O)C(=O)N[C@@H](Cc1ccc(O)cc1)C(=O)N[C@@H](C(C)C)C(=O)N[C@H](C(=O)NCC(N)=O)CSC3 | 4.34
CC[C@H](C)[C@@H]1NC(=O)CNC(=O)[C@H](CCC(N)=O)NC(=O)[C@@H](NC(=O)[C@H](C)N)CSCc2cc3cc(c2)CSC[C@H](NC(=O)[C@@H]2CCCN2C(=O)[C@@H]2CCCN2C(=O)[C@H](CC(C)C)NC1=O)C(=O)NCC(=O)N[C@@H](CCCNC(=N)N)C(=O)NCC(=O)NCC(=O)NCC(=O)N[C@H](C(=O)NCC(N)=O)CSC3 (H-ACQGILPPCGRGGGCG-NH2; linker 2-9-15 via TBMB) | 4.38
CC[C@H](C)[C@@H]1NC(=O)[C@H](C)NC(=O)[C@@H](NC(=O)[C@H](C)N)CSCc2cc3cc(c2)CSC[C@H](NC(=O)[C@@H]2CCCN2C(=O)[C@@H]2CCCN2C(=O)[C@H](CC(C)C)NC1=O)C(=O)N[C@@H](CCC(N)=O)C(=O)N1CCC[C@H]1C(=O)N[C@@H](CCCNC(=N)N)C(=O)N[C@H](C(=O)NCC(N)=O)CSC3 | 4.67
CC[C@H](C)[C@@H]1NC(=O)CNC(=O)[C@H](CCC(N)=O)NC(=O)[C@@H](NC(=O)[C@H](C)N)CSCc2cc3cc(c2)CSC[C@H](NC(=O)[C@@H]2CCCN2C(=O)[C@@H]2CCCN2C(=O)[C@H](CC(C)C)NC1=O)C(=O)NCC(=O)N[C@@H](CCCNC(=N)N)C(=O)NCC(=O)NCC(=O)NCC(=O)NCC(=O)N[C@H](C(=O)NCC(N)=O)CSC3 (H-ACQGILPPCGRGGGGCG-NH2; linker 2-9-16 via TBMB) | 4.38
CC(C)C[C@@H]1NC(=O)[C@H](CCC(N)=O)NC(=O)[C@H](CCCNC(=N)N)NC(=O)[C@H](NC(=O)[C@H](C)N)CSCc2cc3cc(c2)CSC[C@H](C(=O)NCC(N)=O)NC(=O)[C@H](C(C)C)NC(=O)[C@H](Cc2ccc(O)cc2)NC(=O)[C@H](CCC(=O)O)NC(=O)[C@H](C)NC(=O)[C@H](CSC3)NC(=O)[C@@H]2CCCN2C(=O)[C@@H]2CCCN2C1=O | 4.34
CC(C)C[C@@H]1NC(=O)[C@H](CO)NC(=O)[C@@H]2CSCc3cc(cc(c3)CSC[C@H](NC(=O)[C@H](C)N)C(=O)N3CCC[C@H]3C(=O)N[C@@H](CC(C)C)C(=O)N[C@@H](CC(C)C)C(=O)N3CCC[C@H]3C(=O)N3CCC[C@H]3C(=O)N2)CSC[C@@H](C(=O)NCC(=O)O)NC(=O)[C@H](CC(=O)O)NC1=O (H-ACPLLPPCSLDCG-OH; linker 2-8-12 via TBMB) | 5.82
CC(C)C[C@@H]1NC(=O)[C@@H]2CCCN2C(=O)[C@@H](NC(=O)[C@H](C)N)CSCc2cc3cc(c2)CSC[C@H](NC(=O)[C@@H]2CCCN2C(=O)[C@@H]2CCCN2C(=O)[C@H](CC(C)C)NC1=O)C(=O)N[C@@H](C)C(=O)N[C@@H](CC(=O)O)C(=O)N[C@@H](CC(=O)O)C(=O)N[C@H](C(=O)NCC(N)=O)CSC3 (H-ACPLLPPCADDCG-NH2; linker 2-8-12 via TBMB) | 5.52
CC[C@H](C)[C@@H]1NC(=O)[C@H](C)NC(=O)[C@@H](NC(=O)[C@H](C)N)CSCc2cc3cc(c2)CSC[C@H](C(=O)NCC(N)=O)NC(=O)[C@H](CCCNC(=N)N)NC(=O)[C@@H]2CCCN2C(=O)[C@H](CCC(N)=O)NC(=O)[C@H](CSC3)NC(=O)[C@@H]2CCCN2C(=O)[C@@H]2CCCN2C(=O)[C@H](CC(C)C)NC1=O | 4.67
CC(C)C[C@@H]1NC(=O)[C@H]([C@@H](C)O)NC(=O)[C@@H](NC(=O)[C@H](C)N)CSCc2cc3cc(c2)CSC[C@H](NC(=O)[C@@H]2CCCN2C(=O)[C@@H]2CCCN2C(=O)[C@H](CC(C)C)NC1=O)C(=O)N[C@@H]([C@@H](C)O)C(=O)N1CCC[C@H]1C(=O)N[C@@H](CC(=O)O)C(=O)N[C@@H](CCC(N)=O)C(=O)N[C@H](C(=O)NCC(N)=O)CSC3 (H-ACTLLPPCTPDQCG-NH2; linker 2-8-13 via TBMB) | 4.49
